In ChEMBL document CHEMBL5705899 (Biochem J, 2014):
Active and inactive are the calls of the source. No cut-off for these calls is given here.

Experiments:
[1] = target: Protein kinase C delta type (Homo sapiens) (UniProt Q05655); assay: Inhibition of human PKCdelta at 1 uM using 3xChocktide-PKC as substrate in presence of 33P-ATP by ProQinase assay
[2] = target: Homeodomain-interacting protein kinase 1 (Homo sapiens) (UniProt Q86Z02); assay: Inhibition of recombinant human N-terminal GST-tagged HIPK1 (158 to 555 residues) expressed in Escherichia coli assessed as remaining activity at 1 uM using MBP as substrate incubated for 30 mins in presence of [gamma-33P]ATP by filter binding method relative to control
[3] = target: Serine/threonine-protein kinase D1 (Homo sapiens) (UniProt Q15139); assay: Inhibition of recombinant human N-terminal His6-tagged PKD1 (2 to 912 residues) expressed in baculovirus infected Sf21 cells assessed as remaining activity at 1 uM using KKLNRTLSVA as substrate incubated for 30 mins in presence of [gamma-33P]ATP by filter binding method relative to control
Chain of Serine/threonine-protein kinase D1 (Homo sapiens) (Q15139 whole entry, the tested form may be a part): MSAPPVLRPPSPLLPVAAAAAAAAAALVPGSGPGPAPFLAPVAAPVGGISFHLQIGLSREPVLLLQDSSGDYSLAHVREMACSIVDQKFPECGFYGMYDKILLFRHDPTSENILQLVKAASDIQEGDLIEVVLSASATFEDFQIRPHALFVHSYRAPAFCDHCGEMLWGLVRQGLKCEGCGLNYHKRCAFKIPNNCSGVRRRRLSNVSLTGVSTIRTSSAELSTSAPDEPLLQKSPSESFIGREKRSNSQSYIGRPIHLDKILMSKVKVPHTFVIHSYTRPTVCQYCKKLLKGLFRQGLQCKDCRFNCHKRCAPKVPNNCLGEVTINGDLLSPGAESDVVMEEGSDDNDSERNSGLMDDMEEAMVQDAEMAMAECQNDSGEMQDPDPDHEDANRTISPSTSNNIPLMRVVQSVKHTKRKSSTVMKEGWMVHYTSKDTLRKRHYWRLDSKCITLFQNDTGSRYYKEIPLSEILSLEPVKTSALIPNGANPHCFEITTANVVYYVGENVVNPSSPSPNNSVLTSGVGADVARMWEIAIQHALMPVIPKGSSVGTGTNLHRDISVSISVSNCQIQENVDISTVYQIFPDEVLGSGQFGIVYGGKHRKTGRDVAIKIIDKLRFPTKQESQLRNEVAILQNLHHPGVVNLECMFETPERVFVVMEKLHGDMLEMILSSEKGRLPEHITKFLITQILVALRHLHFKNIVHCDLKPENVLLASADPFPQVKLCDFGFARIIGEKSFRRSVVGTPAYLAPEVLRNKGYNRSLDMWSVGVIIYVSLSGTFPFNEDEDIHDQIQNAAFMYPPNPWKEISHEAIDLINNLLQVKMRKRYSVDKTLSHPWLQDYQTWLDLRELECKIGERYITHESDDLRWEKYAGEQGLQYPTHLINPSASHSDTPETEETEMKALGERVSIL

[4] = target: MAP kinase-activated protein kinase 3 (Homo sapiens) (UniProt Q16644); assay: Inhibition of human MAPKAPK3 at 1 uM using bio-4xCHKT as substrate in presence of 33P-ATP by ProQinase assay
Chain of MAP kinase-activated protein kinase 3 (Homo sapiens) (Q16644 whole entry, looked up): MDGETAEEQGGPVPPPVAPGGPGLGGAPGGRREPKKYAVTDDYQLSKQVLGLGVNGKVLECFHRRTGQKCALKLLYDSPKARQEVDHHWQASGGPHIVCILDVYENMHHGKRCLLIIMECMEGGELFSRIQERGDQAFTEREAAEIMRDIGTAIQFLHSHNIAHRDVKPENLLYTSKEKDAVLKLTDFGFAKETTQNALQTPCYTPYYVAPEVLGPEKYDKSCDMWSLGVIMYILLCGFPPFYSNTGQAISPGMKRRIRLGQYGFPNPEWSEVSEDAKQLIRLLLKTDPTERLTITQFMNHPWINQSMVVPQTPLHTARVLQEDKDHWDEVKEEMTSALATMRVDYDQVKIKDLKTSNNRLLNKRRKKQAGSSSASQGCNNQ

[5] = target: Casein kinase II subunit alpha (Homo sapiens) (UniProt P68400); assay: Inhibition of human CK2alpha1 at 1 uM using casein as substrate in presence of 33P-ATP by ProQinase assay
Chain of Casein kinase II subunit alpha (Homo sapiens) (P68400 whole entry, looked up, the tested form may be a part): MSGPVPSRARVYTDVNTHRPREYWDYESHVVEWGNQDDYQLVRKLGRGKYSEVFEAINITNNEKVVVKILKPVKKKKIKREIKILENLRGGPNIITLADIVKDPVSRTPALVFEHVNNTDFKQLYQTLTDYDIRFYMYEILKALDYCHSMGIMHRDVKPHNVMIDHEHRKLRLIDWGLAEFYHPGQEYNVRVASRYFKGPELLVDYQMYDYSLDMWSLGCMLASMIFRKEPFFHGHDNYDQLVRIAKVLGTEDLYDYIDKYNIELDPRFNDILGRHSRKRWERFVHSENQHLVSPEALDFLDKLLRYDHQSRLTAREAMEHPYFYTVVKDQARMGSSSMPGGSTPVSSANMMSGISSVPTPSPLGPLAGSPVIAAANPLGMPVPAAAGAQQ

[6] = tested on: Ribosomal protein S6 kinase beta-1 (Homo sapiens), P23443 [T412E]; assay: Inhibition of recombinant human His6-tagged S6K1 T412E mutant (1 to 421 residues) expressed in baculovirus infected sf21 cells assessed as remaining activity at 1 uM using KKRNRTLTVas substrate incubated for 30 mins in presence of [gamma-33P]ATP by filter binding method relative to control
[7] = target: Mitogen-activated protein kinase kinase kinase 3 (Homo sapiens) (UniProt Q99759); assay: Inhibition of human MEKK3 at 1 uM using casein as substrate in presence of 33P-ATP by ProQinase assay
[8] = target: Eukaryotic translation initiation factor 2-alpha kinase 3 (Homo sapiens) (UniProt Q9NZJ5); assay: Inhibition of human EIF2AK3 at 1 uM using casein as substrate in presence of 33P-ATP by ProQinase assay
Chain of Eukaryotic translation initiation factor 2-alpha kinase 3 (Homo sapiens) (Q9NZJ5 whole entry): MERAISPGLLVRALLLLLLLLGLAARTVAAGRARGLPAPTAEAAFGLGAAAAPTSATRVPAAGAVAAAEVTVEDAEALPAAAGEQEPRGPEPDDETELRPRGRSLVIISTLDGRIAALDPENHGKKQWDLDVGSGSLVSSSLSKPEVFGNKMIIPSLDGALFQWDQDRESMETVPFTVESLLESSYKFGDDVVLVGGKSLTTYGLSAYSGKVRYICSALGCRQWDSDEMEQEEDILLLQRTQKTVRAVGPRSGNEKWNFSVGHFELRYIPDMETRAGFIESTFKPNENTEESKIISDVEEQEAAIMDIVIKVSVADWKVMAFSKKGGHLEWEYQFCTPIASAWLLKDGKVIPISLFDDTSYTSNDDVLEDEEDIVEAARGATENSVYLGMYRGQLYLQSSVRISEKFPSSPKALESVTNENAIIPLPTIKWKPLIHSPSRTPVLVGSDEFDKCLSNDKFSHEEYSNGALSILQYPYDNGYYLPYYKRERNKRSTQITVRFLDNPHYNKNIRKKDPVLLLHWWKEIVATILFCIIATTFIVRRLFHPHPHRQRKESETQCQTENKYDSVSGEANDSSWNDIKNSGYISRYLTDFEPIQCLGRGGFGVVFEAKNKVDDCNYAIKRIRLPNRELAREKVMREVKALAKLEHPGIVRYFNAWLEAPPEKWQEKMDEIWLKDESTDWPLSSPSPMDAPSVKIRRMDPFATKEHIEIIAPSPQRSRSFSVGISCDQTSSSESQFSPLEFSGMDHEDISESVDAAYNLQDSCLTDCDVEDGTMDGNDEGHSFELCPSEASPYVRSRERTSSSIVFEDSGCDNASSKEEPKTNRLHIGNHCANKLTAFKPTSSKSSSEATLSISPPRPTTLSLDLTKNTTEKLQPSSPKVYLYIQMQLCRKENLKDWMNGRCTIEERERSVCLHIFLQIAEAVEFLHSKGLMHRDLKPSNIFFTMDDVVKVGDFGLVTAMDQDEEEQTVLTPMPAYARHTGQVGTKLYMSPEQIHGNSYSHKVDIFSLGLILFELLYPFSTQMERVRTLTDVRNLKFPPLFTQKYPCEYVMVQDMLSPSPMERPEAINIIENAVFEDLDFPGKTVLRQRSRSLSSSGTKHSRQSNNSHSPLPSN

[9] = target: Mitogen-activated protein kinase kinase kinase kinase 5 (Homo sapiens) (UniProt Q9Y4K4); assay: Inhibition of MAP4K5 (unknown origin) assessed as remaining activity at 1 uM relative to control
Procedure, shortened: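 Dundee panel of 140 protein kinases, tested at a single 1 μM concentration. Each assay was run in triplicate. Remaining activity is expressed relative to a control reaction without inhibitor, as mean ± S.D. Conditions for each kinase were those of the screening centre.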

[10] = target: Serine/threonine-protein kinase PLK3 (Homo sapiens) (UniProt Q9H4B4); assay: Inhibition of human PLK3 at 1 uM using casein as substrate in presence of 33P-ATP by ProQinase assay
[11] = target: Ephrin type-A receptor 3 (Homo sapiens) (UniProt P29320); assay: Inhibition of human EPHA3 at 1 uM using polyEY as substrate in presence of 33P-ATP by ProQinase assay
Chain of Ephrin type-A receptor 3 (Homo sapiens) (P29320 whole entry, the tested form may be a part): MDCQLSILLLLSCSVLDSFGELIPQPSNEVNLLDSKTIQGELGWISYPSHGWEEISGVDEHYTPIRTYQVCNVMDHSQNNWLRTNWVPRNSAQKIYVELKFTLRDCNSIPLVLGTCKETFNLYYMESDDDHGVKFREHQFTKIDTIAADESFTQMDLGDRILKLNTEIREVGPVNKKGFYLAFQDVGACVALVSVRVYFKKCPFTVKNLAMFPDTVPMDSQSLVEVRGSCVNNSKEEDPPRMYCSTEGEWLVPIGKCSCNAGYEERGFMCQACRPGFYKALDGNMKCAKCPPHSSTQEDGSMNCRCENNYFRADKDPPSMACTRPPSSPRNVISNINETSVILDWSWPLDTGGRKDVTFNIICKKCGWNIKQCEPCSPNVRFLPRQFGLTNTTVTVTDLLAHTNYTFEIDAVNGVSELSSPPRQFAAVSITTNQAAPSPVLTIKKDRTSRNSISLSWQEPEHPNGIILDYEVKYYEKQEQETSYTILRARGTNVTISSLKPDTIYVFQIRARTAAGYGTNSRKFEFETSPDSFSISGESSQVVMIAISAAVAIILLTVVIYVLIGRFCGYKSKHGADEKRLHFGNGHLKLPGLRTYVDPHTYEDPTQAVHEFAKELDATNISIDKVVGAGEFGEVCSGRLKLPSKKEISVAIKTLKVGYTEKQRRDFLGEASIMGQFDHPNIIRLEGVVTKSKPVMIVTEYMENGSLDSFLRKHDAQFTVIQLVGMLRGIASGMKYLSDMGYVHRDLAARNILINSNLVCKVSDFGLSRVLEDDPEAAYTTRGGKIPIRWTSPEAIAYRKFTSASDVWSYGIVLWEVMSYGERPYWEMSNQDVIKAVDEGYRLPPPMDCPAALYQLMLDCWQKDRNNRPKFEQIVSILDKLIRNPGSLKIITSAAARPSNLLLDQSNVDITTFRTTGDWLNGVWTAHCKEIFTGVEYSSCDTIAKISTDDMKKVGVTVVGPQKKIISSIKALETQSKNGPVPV

[12] = target: Homeodomain-interacting protein kinase 2 (Homo sapiens) (UniProt Q9H2X6); assay: Inhibition of recombinant human N-terminal GST-tagged HIPK2 (165 to 564 residues) expressed in Escherichia coli assessed as remaining activity at 1 uM using MBP as substrate incubated for 30 mins in presence of [gamma-33P]ATP by filter binding method relative to control
[13] = target: Serine/threonine-protein kinase D1 (Homo sapiens) (UniProt Q15139); assay: Inhibition of human PKCmu at 1 uM using RBER-CHKtide as substrate in presence of 33P-ATP by ProQinase assay
[14] = target: MAP kinase-activated protein kinase 2 (Homo sapiens) (UniProt P49137); assay: Inhibition of recombinant human N-terminal GST/C-terminal Myc-tagged MAPKAPK2 (46 to 400 residues) expressed in Escherichia coli assessed as remaining activity at 1 uM using KKLNRTLSVA as substrate incubated for 30 mins in presence of [gamma-33P]ATP by filter binding method relative to control
Chain of MAP kinase-activated protein kinase 2 (Homo sapiens) (P49137 whole entry, looked up, the tested form may be a part): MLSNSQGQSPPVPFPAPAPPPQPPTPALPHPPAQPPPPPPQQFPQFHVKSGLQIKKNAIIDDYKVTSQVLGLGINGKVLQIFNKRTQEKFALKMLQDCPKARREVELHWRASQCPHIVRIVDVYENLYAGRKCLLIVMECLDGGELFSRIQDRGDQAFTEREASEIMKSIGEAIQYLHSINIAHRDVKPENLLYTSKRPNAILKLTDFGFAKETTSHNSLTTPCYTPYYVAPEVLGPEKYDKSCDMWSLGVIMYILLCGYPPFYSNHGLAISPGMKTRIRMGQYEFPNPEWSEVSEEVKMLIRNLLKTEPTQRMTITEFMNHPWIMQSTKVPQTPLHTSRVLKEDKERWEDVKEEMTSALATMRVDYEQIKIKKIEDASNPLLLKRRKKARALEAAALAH

[15] = target: Ephrin type-A receptor 5 (Homo sapiens) (UniProt P54756); assay: Inhibition of human EPHA5 at 1 uM using polyEY as substrate in presence of 33P-ATP by ProQinase assay
[16] = target: Protein kinase C zeta type (Homo sapiens) (UniProt Q05513); assay: Inhibition of human PKCzeta at 1 uM using 3xChocktide-PKC as substrate in presence of 33P-ATP by ProQinase assay

Chain of Protein kinase C delta type (Homo sapiens) (Q05655 whole entry, looked up, the tested form may be a part): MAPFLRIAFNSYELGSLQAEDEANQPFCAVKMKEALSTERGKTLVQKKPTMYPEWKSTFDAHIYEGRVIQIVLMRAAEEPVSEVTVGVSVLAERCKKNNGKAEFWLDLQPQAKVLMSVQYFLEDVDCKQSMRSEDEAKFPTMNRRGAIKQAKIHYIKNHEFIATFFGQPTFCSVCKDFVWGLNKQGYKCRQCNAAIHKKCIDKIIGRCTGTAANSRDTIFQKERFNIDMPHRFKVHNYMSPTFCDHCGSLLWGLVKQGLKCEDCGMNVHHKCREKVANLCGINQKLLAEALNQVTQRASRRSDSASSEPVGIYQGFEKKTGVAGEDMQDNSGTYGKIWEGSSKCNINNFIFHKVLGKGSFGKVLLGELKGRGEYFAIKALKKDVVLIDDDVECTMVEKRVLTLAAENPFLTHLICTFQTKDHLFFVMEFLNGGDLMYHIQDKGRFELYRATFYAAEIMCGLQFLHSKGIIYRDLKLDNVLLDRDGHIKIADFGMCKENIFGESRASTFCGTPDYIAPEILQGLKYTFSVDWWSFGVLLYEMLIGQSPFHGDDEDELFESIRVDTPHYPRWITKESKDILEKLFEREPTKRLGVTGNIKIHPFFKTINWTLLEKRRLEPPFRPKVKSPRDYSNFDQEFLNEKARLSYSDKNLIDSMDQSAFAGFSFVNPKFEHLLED

CC(C)(O)CNc1ncc(-c2ccnc(Nc3ccnc(Cl)c3)n2)c(CC2CC2)n1
inhibition [1]: inactive | Activity [2]: 108% | Activity [3]: 115% | inhibition [4]: inactive | inhibition [5]: inactive | Activity [6]: 116% | inhibition [7]: inactive | inhibition [8]: inactive | Activity [9]: 105% | inhibition [10]: inactive | inhibition [11]: inactive | Activity [12]: 96% | inhibition [13]: inactive | Activity [14]: 110% | inhibition [15]: inactive | inhibition [16]: inactive
